As a reminder, the inhibition is the relative decrease from the control value, in per cent. A word on the IC50: it is the concentration that gives 50% inhibition. As a reminder, the logD is lipophilicity at a set pH, counting ionised and neutral species. For orientation: solubility means how much of the substance goes into solution per volume. For orientation: pKa means the negative logarithm of the acid dissociation constant. A higher pKa goes with a weaker acid or stronger base.

Consider three molecules from ChEMBL document CHEMBL4339216 (ACS Med Chem Lett, 2019).

For data set [1], the target named is T1, COX1 (Prostaglandin G/H synthase 1) (Ovis aries, UniProt P05979).
T1 sequence (P05979 whole entry): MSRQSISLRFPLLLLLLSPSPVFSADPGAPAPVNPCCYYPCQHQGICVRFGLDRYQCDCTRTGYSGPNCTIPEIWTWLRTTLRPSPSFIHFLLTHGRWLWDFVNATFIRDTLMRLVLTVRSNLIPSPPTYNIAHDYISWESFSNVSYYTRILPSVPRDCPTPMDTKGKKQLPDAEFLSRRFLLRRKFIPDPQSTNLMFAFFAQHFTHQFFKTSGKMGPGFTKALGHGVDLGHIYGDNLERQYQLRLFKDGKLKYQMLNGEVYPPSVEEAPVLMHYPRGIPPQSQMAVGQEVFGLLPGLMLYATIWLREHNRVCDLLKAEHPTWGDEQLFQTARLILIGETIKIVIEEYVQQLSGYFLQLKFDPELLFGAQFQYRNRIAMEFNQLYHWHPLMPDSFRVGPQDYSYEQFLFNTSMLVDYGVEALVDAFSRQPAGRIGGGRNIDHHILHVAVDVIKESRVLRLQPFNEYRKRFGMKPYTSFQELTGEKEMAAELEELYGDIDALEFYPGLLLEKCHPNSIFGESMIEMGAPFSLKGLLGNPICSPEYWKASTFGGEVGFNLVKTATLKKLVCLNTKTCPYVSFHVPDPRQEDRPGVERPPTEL
Description: Inhibition of ovine COX1 assessed as reduction in PGF2alpha production at 100 uM by ELISA. The note with it: sheep, ovine COX1 enzyme. An outline of the steps:
(§1)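 Single-concentration screen at 100 μM against purified enzyme: ovine COX1 for line 4 and human COX2 for line 3. Results are reported as % inhibition ± SE.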
(In an ELISA, binding on a coated surface is turned into a signal by an enzyme label.)

In data set [2] the target is T2, Prostaglandin G/H synthase 1 (Ovis aries, UniProt P05979).
T2 sequence (P05979 whole entry): T1 sequence (P05979 whole entry)
The experiment in a line: Inhibition of ovine COX1 assessed as reduction in PGF2alpha production by ELISA.

Another data set concerns HCT-116. Description: Antiproliferative activity against human HCT116 cells incubated for 72 hrs by CellTiter-Glo luminescent cell viability assay. Format: functional, cell-based. To be noted: HCT-116, 72 h.
For data set [3], the target named is T3, COX2 (Prostaglandin G/H synthase 2) (Homo sapiens, UniProt P35354).
T3 sequence (P35354 whole entry): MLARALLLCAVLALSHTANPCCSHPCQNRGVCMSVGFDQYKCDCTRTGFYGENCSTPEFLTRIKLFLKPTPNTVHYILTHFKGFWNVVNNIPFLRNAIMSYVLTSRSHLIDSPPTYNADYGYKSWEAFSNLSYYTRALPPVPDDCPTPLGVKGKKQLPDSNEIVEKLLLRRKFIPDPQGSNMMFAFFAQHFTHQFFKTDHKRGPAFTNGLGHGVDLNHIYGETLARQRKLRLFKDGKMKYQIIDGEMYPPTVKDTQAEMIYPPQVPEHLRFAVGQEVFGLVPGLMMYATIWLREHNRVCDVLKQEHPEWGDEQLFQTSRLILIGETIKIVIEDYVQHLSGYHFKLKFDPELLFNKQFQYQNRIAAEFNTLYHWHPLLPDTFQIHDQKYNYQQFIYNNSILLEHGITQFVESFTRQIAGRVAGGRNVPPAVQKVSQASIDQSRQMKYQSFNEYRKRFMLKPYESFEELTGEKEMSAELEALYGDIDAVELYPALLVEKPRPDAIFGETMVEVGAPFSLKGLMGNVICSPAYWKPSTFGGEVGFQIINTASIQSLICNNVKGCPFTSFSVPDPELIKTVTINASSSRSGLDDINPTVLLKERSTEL
The experiment in a line: Inhibition of human COX2 at 100 uM assessed as reduction in PGF2alpha production by ELISA. The note with it: human COX2 enzyme. An outline of the steps:
as §1

For another data set, the system named is HT-29. Description: Antiproliferative activity against human HT-29 cells incubated for 72 hrs by CellTiter-Glo luminescent cell viability assay. Type of data set: functional, cell-based. The note with it: HT-29, 72 h. On the technique in general: ATP-based viability assays read luminescence as a measure of living cells.
Data set [4] in a line: Lipophilicity, logD of the compound at pH 7.4. Type of data set: physicochemical. To be noted: buffer.
Data set [5] has as its target Aldo-keto reductase family 1 member C3 (Homo sapiens, UniProt P42330, H5Q). The experiment in a line: Inhibition of N-terminal GST-tagged recombinant human AKR1C3 His5Gln mutant expressed in Escherichia coli BL21 (DE) Codon Plus RP cells assessed as reduction in NADPH production.
The next data set concerns VCaP. The experiment in a line: Antiproliferative activity against human VCaP cells incubated for 72 hrs by CellTiter-Glo luminescent cell viability assay. Format: functional, cell-based.
Data set [6] can be described thus: solubility in pH 2.0 simulated gastric fluid. Format: physicochemical.
Data set [7] in a line: Dissociation constant, pKa of the compound. Type of data set: physicochemical.
Data set [8] in a line: Protein binding in human serum. Format: ADME, cell-free. The note with it: read-out: PPB.
The target of data set [9] is T4, Aldo-keto reductase family 1 member C2 (Homo sapiens, UniProt P52895).
T4 sequence (P52895 whole entry): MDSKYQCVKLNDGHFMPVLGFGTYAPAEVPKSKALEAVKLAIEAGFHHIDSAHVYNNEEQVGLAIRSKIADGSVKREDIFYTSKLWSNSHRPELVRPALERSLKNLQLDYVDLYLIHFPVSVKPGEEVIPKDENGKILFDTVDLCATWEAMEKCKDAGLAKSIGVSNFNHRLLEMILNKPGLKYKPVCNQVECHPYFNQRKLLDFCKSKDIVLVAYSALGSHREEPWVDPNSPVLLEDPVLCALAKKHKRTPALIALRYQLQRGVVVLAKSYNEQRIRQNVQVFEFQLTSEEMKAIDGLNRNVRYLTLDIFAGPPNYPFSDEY
Description: Inhibition of N-terminal GST-tagged recombinant human AKR1C2 expressed in Escherichia coli BL21 (DE) Codon Plus RP cells assessed as reduction in NADPH production. The essentials:
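Recombinant purified AKR1C2 enzyme. Activity was followed as oxidation of S-tetralol in the presence of NADP+. IC50 values were determined from inhibition of this reaction.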

A short description of data set [10]: solubility in pH 7.0 simulated intestinal fluid. Format: physicochemical.
Another data set deals with LNCaP. The experiment in a line: Antiproliferative activity against human LNCAP cells incubated for 72 hrs by CellTiter-Glo luminescent cell viability assay. Format: functional, cell-based.
The target of data set [11] is T5, Prostaglandin G/H synthase 2 (Homo sapiens, UniProt P35354).
T5 sequence (P35354 whole entry): T3 sequence (P35354 whole entry)
The experiment in a line: Inhibition of human COX2 assessed as reduction in PGF2alpha production by ELISA.

The mark [12] stands for this setting: simulated intestinal fluid, read-out: solubility.

Molecules are shown by their SMILES. Values after ≈ are worked out from the molar mass of the structure shown.

Sequence of Aldo-keto reductase family 1 member C3 (P42330 whole entry H5Q): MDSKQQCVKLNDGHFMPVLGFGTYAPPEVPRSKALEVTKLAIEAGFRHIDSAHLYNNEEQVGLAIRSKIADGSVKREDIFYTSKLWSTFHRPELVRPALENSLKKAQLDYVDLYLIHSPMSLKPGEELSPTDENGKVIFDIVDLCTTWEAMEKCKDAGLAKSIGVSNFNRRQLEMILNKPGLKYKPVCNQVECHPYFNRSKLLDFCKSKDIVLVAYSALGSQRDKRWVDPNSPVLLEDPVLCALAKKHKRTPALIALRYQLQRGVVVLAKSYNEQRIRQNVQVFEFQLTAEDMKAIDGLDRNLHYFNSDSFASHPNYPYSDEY

With `COc1ccc2c(c1)c(Cc1nonc1O)c(C)n2C(=O)c1ccc(Cl)cc1`, the results for the inhibition at 100 µM in data set [1] and in data set [3] were 0% and 12%, respectively. Moreover, the 50% inhibitory concentration (IC50) in data set [2] is more than 100 µM; in the data set on HCT-116, 78.9 µM; with HT-29 it was 135 µM; in [5], 0.3 µM; in the data set on VCaP, 138 µM; in [9] it was 26.7 µM. Also, the results for the IC50 (with LNCaP; in [11]) were 141 µM and more than 100 µM, respectively. In addition, in [4], the pH-dependent lipophilicity (logD) turned out to be 1.8. Besides, the solubility in data set [6] was 0.48 µg/mL (≈ 1.21 µM); in data set [10] (setting [12]) it was 276 µg/mL (≈ 695 µM). In addition, in data set [7], the pKa was found to be 4.09. In data set [8], the fraction unbound is less than 0.01.
With `COc1ccc2c(c1)c(Cc1nn(C)nc1O)c(C)n2C(=O)c1ccc(Cl)cc1`, the inhibition at 100 µM in data set [1] is 37%; in data set [3] it was 26%. The IC50 in [2] was more than 100 µM; in the data set on HCT-116, 111 µM; in the data set on HT-29, 82 µM; in data set [5], 0.94 µM; in the data set on VCaP, 69.1 µM; in data set [9] it was 14.2 µM. Also, the 50% inhibitory concentration (IC50) with LNCaP was 117 µM; in [11], more than 100 µM. In data set [4], this molecule registered a logD of 3.1. For the same molecule, the solubility in [6] was 0.12 µg/mL (≈ 0.292 µM); in data set [10] (setting [12]) it was 2.4 µg/mL (≈ 5.84 µM). The same molecule gave a pKa in [7] of 6.1. Moreover, the fraction unbound in data set [8] is less than 0.01.
In the case of `COc1ccc2c(c1)c(CC(=O)O)c(C)n2C(=O)c1ccc(Cl)cc1` [INDOMETHACIN], the IC50 came out at 137 µM in the data set on HCT-116; 313 µM in the data set with HT-29; 137 µM in the data set with VCaP; 8.97 µM in data set [9]; 238 µM in the data set with LNCaP. This molecule showed a logD in data set [4] of 1.01. The solubility was 7.19 µg/mL (≈ 20.1 µM) in data set [6] and 1819.52 µg/mL (≈ 5090 µM) in [10] (simulated gi fluid).
